Reference: paper PMC9279713 (Acta Pharmaceutica Sinica. B, 2021)

Legend:
[1] = tested on: CT26, HCT116 and SW620 cells; experiment: Western blotting of HIF-1α, PD-L1, HMGA1, p-Erk and p-Akt expression; assay type: cell-based
Outline: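 Cells were exposed to a range of test compound concentrations and then lysed in RIPA buffer containing 1% protease and 2% phosphatase inhibitors. Total lysate (20 μg protein per lane) was run on SDS-PAGE and transferred to PVDF. Membranes were blocked in 5% milk/TBST, incubated with primary antibodies overnight at 4 °C, then with an HRP-labelled secondary antibody for 2 h at room temperature.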

[2] = tested on: HCT116 and CT26 cells; experiment: Immunogenic cell death: immunofluorescence of CRT and HMGB1; assay type: cell-based; details: 100 nmol/L

## deoxybouvardin [RA-V]
[1]; CT26, HCT116 and SW620 cells
  HMGA1 expression: inhibited significantly
  p-Akt and p-Erk expression: decreased
[1]; CT26 cells, different concentrations
  PD-L1 expression: down-regulated PD-L1 expression remarkably
[2]
  ICD effect: pre-apoptotic CRT exposure to membrane surface: failed to elicit significant pre-apoptotic CRT exposure
